The results in this text go back to ChEMBL document CHEMBL1157537 (J Med Chem, 2008).

Calls of active or inactive are those of the source. The rule behind the calls is not given here.

The species named for test [1] is Rattus norvegicus. Nature of the test: Progestational activity in estrone-treated ovariectomized rat assessed as inhibition of medroxyprogesterone acetate-induced effect on vaginal epithelial thickness. Type of test: functional, organism-based. Put shortly:
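Antagonist mode of the estrone-treated ovariectomized rat multi-endpoint model: compound was combined with MPA plus estrone, with vehicle and estrone-only groups. Endpoints were uterine epithelial cell height, vaginal epithelial thickness and mammary alveolar bud proliferation.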

In test [2] the target is T1, Estrogen receptor (Homo sapiens) (UniProt P03372).
T1 sequence (whole entry): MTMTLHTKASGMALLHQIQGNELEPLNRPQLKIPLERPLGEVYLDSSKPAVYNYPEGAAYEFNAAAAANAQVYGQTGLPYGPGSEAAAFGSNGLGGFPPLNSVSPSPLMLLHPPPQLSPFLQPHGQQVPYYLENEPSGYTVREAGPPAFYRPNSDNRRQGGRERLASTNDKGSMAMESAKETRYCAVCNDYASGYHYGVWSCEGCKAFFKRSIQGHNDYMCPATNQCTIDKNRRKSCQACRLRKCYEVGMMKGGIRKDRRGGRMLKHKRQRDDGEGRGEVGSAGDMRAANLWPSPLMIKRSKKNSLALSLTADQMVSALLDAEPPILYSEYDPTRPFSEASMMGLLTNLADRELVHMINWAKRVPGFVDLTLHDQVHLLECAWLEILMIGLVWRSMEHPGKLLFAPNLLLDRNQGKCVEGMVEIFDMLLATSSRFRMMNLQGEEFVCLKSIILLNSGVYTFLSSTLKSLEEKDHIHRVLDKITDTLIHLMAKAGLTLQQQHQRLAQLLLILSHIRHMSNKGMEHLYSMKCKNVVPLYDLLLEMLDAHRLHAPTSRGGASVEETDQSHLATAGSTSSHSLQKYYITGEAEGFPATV
Nature of the test: Agonist activity at human estrogen receptor alpha relative to 17-beta-estradiol. Type of test: functional.

Test [3] relates to Rattus norvegicus. Nature of the test: Inhibition of ovulation in rat assessed as reduction in number of ova at 0.25 to 2.0 mg/kg, po for 5 days. Type of test: functional, organism-based. Put shortly: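 Female rats (n = 6 per group) received vehicle or progestin for 5 days at 0.25, 1.0 or 2.0 mg/kg. The number of ova per rat and the number of rats ovulating were then determined.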

Test [4] concerns the target T2, Glucocorticoid receptor (Homo sapiens) (UniProt P04150).
T2 sequence (whole entry): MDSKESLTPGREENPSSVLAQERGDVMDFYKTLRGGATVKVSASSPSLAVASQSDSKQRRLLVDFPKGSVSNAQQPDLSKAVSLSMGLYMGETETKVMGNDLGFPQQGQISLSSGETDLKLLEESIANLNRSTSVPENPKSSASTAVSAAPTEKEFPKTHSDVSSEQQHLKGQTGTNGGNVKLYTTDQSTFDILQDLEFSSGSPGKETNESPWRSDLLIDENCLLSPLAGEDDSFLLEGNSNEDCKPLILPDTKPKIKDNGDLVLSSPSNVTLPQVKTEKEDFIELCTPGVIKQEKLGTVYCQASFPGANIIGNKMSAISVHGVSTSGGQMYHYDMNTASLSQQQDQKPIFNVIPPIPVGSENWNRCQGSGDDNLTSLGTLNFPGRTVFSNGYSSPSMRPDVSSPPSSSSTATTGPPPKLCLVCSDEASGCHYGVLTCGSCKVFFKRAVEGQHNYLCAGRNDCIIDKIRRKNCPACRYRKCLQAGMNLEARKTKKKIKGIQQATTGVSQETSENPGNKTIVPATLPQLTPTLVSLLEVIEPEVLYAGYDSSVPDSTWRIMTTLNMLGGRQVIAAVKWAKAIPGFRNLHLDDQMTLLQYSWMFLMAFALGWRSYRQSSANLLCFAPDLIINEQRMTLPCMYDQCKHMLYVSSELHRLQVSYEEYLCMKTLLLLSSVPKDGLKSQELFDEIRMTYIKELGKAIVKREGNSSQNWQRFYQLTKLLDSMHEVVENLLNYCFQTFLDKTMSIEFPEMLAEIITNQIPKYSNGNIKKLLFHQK
In words: Antagonist activity at human glucocorticoid receptor relative to Dexamethasone. Type of test: functional.

In a further test the test system is Cynomolgus monkey. Nature of the test: Inhibition of ovulation in cynomolgus monkey assessed as reduction of progesterone level after 3 weeks. The note with it: Macaca fascicularis. Type of test: functional, organism-based.
Test [5] concerns the target T2, Glucocorticoid receptor (Homo sapiens). Nature of the test: Agonist activity at human glucocorticoid receptor relative to Dexamethasone. Type of test: functional.
Test [6] has as its target T3, Progesterone receptor (Homo sapiens) (UniProt P06401).
T3 sequence (whole entry): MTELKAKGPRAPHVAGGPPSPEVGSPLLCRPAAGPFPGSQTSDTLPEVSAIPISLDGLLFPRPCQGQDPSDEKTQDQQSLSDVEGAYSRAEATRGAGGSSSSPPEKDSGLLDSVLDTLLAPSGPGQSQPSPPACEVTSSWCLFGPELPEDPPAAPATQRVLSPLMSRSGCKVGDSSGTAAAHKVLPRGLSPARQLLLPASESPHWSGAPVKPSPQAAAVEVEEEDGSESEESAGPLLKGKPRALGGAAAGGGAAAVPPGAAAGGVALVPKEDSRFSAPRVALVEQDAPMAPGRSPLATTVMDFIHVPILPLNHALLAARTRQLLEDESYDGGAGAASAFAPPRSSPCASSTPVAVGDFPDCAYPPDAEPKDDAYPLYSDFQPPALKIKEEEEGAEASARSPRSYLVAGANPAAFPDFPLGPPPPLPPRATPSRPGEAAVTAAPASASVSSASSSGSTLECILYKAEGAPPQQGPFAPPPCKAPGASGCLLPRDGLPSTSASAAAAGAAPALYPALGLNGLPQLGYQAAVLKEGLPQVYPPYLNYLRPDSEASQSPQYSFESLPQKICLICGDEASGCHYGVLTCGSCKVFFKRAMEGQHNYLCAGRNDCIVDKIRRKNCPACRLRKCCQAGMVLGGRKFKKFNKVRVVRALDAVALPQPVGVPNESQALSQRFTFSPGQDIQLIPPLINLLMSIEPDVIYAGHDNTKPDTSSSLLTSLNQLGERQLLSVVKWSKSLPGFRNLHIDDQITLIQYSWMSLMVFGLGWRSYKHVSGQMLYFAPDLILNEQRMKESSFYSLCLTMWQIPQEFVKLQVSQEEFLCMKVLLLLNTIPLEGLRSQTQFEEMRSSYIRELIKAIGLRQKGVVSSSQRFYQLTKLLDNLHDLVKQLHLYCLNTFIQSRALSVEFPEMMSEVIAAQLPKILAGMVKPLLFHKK
In words: Agonist activity at human progesterone receptor relative to progesterone. Type of test: functional.

For `CC1=C[C@@H]([C@@H]2Oc3c(F)cc(F)cc3-c3ccc4c(c32)C(C)=CC(C)(C)N4)CCC1` (stereo in doubt; (-)-5c), in the test listed under Rattus norvegicus [1], the outcome was inactive. For the same compound, the Efficacy in test [2] is 5%; in test [4] it was 92%; in test [5], 6%; in test [6] it was 145%. Moreover, the outcome in the test with Rattus norvegicus [3] and in the test with Cynomolgus monkey was Active.
